Measurements: ChEMBL document CHEMBL2396535, “Synthesis and biological evaluation of 18F-labled 2-phenylindole derivatives as PET imaging probes for β-amyloid plaques” (Bioorg Med Chem, 2013)
pKi: −log10 of the molar value. Values belong to the compound of their own block, whether it stands above or below them.

Tests used:
[1] = Ratio of drug level in brain to blood in ICR mouse after 2 mins; type: ADME, tissue-based; conditions: brain and blood, read-out: BBR
In short: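 Male ICR mice (5 weeks) received the ¹⁸F tracer (740–1110 kBq/mL) in saline with 10% EtOH by tail-vein injection. Five mice per time point were sacrificed at 2, 10, 30 and 60 min. Organs were removed, weighed and gamma-counted, and expressed as %ID/g. The ratio is brain %ID/g over blood %ID/g at 2 min.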

Brain [2] = assay: Ratio of drug level in brain after 2 mins to drug level in brain after 60 mins in ICR mouse; type: ADME, tissue-based; conditions: in vivo
In short: (§1)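 Male normal ICR mice (5 weeks old), n = 5 per time point, received a tail-vein injection of [18F] tracer (740–1110 kBq/mL) in saline containing 10% EtOH. Mice were sacrificed at 2, 10, 30 and 60 min. Organs were removed, weighed and gamma-counted, and data were expressed as %ID/g.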

[3] = biological target: Amyloid-beta precursor protein (Homo sapiens, UniProt P05067); assay: Displacement of [125I]IMPY from amyloid beta (1 to 42) (unknown origin) after 3 hrs by gamma counting analysis
In short: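 Test compound ranged over 10^-4 to 10^-8.5 in ethanol, in 0.05% BSA, 1 mL total. Incubation was 3 h at room temperature, then GF/B filtration and gamma counting. IC50 came from three independent experiments, and Ki was derived by Cheng–Prusoff.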

Stomach [4] = assay: Biodistribution in ICR mouse stomach assessed per organ at 740 to 1110 kBq/mL, iv measured 60 mins post-injection by gamma counting analysis; type: ADME, organism-based; conditions: in vivo, 1 h; in short: as §1
Kidney [5] = assay: Biodistribution in ICR mouse kidney assessed per gram of tissue at 740 to 1110 kBq/mL, iv measured 30 mins post-injection by gamma counting analysis; type: ADME, organism-based; conditions: in vivo, 0.5 h; in short: as §1
Liver [6] = assay: Biodistribution in ICR mouse liver assessed per gram of tissue at 740 to 1110 kBq/mL, iv measured 2 mins post-injection by gamma counting analysis; type: ADME, organism-based; conditions: in vivo; in short: as §1
Liver [7] = assay: Biodistribution in ICR mouse liver assessed per gram of tissue at 740 to 1110 kBq/mL, iv measured 10 mins post-injection by gamma counting analysis; type: ADME, organism-based; conditions: in vivo; in short: as §1
Intestine [8] = assay: Biodistribution in ICR mouse intestine assessed per organ at 740 to 1110 kBq/mL, iv measured 2 mins post-injection by gamma counting analysis; type: ADME, organism-based; conditions: in vivo; in short: as §1
Stomach [9] = assay: Biodistribution in ICR mouse stomach assessed per organ at 740 to 1110 kBq/mL, iv measured 2 mins post-injection by gamma counting analysis; type: ADME, organism-based; conditions: in vivo; in short: as §1
Lung [10] = assay: Biodistribution in ICR mouse lung assessed per gram of tissue at 740 to 1110 kBq/mL, iv measured 2 mins post-injection by gamma counting analysis; type: ADME, organism-based; conditions: in vivo; in short: as §1
Intestine [11] = assay: Biodistribution in ICR mouse intestine assessed per organ at 740 to 1110 kBq/mL, iv measured 10 mins post-injection by gamma counting analysis; type: ADME, organism-based; conditions: in vivo; in short: as §1
Blood [12] = assay: Biodistribution in ICR mouse blood assessed per gram of tissue at 740 to 1110 kBq/mL, iv measured 30 mins post-injection by gamma counting analysis; type: ADME, organism-based; conditions: in vivo, 0.5 h; in short: as §1
Blood [13] = assay: Biodistribution in ICR mouse blood assessed per gram of tissue at 740 to 1110 kBq/mL, iv measured 10 mins post-injection by gamma counting analysis; type: ADME, organism-based; conditions: in vivo; in short: as §1
Blood [14] = assay: Biodistribution in ICR mouse blood assessed per gram of tissue at 740 to 1110 kBq/mL, iv measured 2 mins post-injection by gamma counting analysis; type: ADME, organism-based; conditions: in vivo; in short: as §1
Spleen [15] = assay: Biodistribution in ICR mouse spleen assessed per gram of tissue at 740 to 1110 kBq/mL, iv measured 2 mins post-injection by gamma counting analysis; type: ADME, organism-based; conditions: in vivo; in short: as §1
Lung [16] = assay: Biodistribution in ICR mouse lung assessed per gram of tissue at 740 to 1110 kBq/mL, iv measured 10 mins post-injection by gamma counting analysis; type: ADME, organism-based; conditions: in vivo; in short: as §1
Bone [17] = assay: Biodistribution in ICR mouse bone assessed per gram of tissue at 740 to 1110 kBq/mL, iv measured 10 mins post-injection by gamma counting analysis; type: ADME, organism-based, Bone element; conditions: in vivo; in short: as §1
Kidney [18] = assay: Biodistribution in ICR mouse kidney assessed per gram of tissue at 740 to 1110 kBq/mL, iv measured 60 mins post-injection by gamma counting analysis; type: ADME, organism-based; conditions: in vivo, 1 h; in short: as §1
Spleen [19] = assay: Biodistribution in ICR mouse spleen assessed per gram of tissue at 740 to 1110 kBq/mL, iv measured 30 mins post-injection by gamma counting analysis; type: ADME, organism-based; conditions: in vivo, 0.5 h; in short: as §1
Stomach [20] = assay: Biodistribution in ICR mouse stomach assessed per organ at 740 to 1110 kBq/mL, iv measured 10 mins post-injection by gamma counting analysis; type: ADME, organism-based; conditions: in vivo; in short: as §1
Liver [21] = assay: Biodistribution in ICR mouse liver assessed per gram of tissue at 740 to 1110 kBq/mL, iv measured 30 mins post-injection by gamma counting analysis; type: ADME, organism-based; conditions: in vivo, 0.5 h; in short: as §1
Blood [22] = assay: Biodistribution in ICR mouse blood assessed per gram of tissue at 740 to 1110 kBq/mL, iv measured 60 mins post-injection by gamma counting analysis; type: ADME, organism-based; conditions: in vivo, 1 h; in short: as §1
Kidney [23] = assay: Biodistribution in ICR mouse kidney assessed per gram of tissue at 740 to 1110 kBq/mL, iv measured 10 mins post-injection by gamma counting analysis; type: ADME, organism-based; conditions: in vivo; in short: as §1
Brain [24] = assay: Biodistribution in ICR mouse brain assessed per gram of tissue at 740 to 1110 kBq/mL, iv measured 10 mins post-injection by gamma counting analysis; type: ADME, organism-based; conditions: in vivo; in short: as §1
Spleen [25] = assay: Biodistribution in ICR mouse spleen assessed per gram of tissue at 740 to 1110 kBq/mL, iv measured 10 mins post-injection by gamma counting analysis; type: ADME, organism-based; conditions: in vivo; in short: as §1
Lung [26] = assay: Biodistribution in ICR mouse lung assessed per gram of tissue at 740 to 1110 kBq/mL, iv measured 30 mins post-injection by gamma counting analysis; type: ADME, organism-based; conditions: in vivo, 0.5 h; in short: as §1
Bone [27] = assay: Biodistribution in ICR mouse bone assessed per gram of tissue at 740 to 1110 kBq/mL, iv measured 30 mins post-injection by gamma counting analysis; type: ADME, organism-based, Bone element; conditions: in vivo, 0.5 h; in short: as §1
Heart [28] = assay: Biodistribution in ICR mouse heart assessed per gram of tissue at 740 to 1110 kBq/mL, iv measured 30 mins post-injection by gamma counting analysis; type: ADME, organism-based; conditions: in vivo, 0.5 h; in short: as §1
Bone [29] = assay: Biodistribution in ICR mouse bone assessed per gram of tissue at 740 to 1110 kBq/mL, iv measured 2 mins post-injection by gamma counting analysis; type: ADME, organism-based, Bone element; conditions: in vivo; in short: as §1
Heart [30] = assay: Biodistribution in ICR mouse heart assessed per gram of tissue at 740 to 1110 kBq/mL, iv measured 2 mins post-injection by gamma counting analysis; type: ADME, organism-based; conditions: in vivo; in short: as §1
Brain [31] = assay: Biodistribution in ICR mouse brain assessed per gram of tissue at 740 to 1110 kBq/mL, iv measured 60 mins post-injection by gamma counting analysis; type: ADME, organism-based; conditions: in vivo, 1 h; in short: as §1
Heart [32] = assay: Biodistribution in ICR mouse heart assessed per gram of tissue at 740 to 1110 kBq/mL, iv measured 10 mins post-injection by gamma counting analysis; type: ADME, organism-based; conditions: in vivo; in short: as §1
Bone [33] = assay: Biodistribution in ICR mouse bone assessed per gram of tissue at 740 to 1110 kBq/mL, iv measured 60 mins post-injection by gamma counting analysis; type: ADME, organism-based, Bone element; conditions: in vivo, 1 h; in short: as §1
Spleen [34] = assay: Biodistribution in ICR mouse spleen assessed per gram of tissue at 740 to 1110 kBq/mL, iv measured 60 mins post-injection by gamma counting analysis; type: ADME, organism-based; conditions: in vivo, 1 h; in short: as §1
Brain [35] = assay: Biodistribution in ICR mouse brain assessed per gram of tissue at 740 to 1110 kBq/mL, iv measured 2 mins post-injection by gamma counting analysis; type: ADME, organism-based; conditions: in vivo; in short: as §1
Stomach [36] = assay: Biodistribution in ICR mouse stomach assessed per organ at 740 to 1110 kBq/mL, iv measured 30 mins post-injection by gamma counting analysis; type: ADME, organism-based; conditions: in vivo, 0.5 h; in short: as §1
Lung [37] = assay: Biodistribution in ICR mouse lung assessed per gram of tissue at 740 to 1110 kBq/mL, iv measured 60 mins post-injection by gamma counting analysis; type: ADME, organism-based; conditions: in vivo, 1 h; in short: as §1
Intestine [38] = assay: Biodistribution in ICR mouse intestine assessed per organ at 740 to 1110 kBq/mL, iv measured 30 mins post-injection by gamma counting analysis; type: ADME, organism-based; conditions: in vivo, 0.5 h; in short: as §1
[39] = Partition coefficient, log D of the compound in n-octanol-PBS […] at pH 7.4; type: physicochemical
In short: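 [18F] tracer (1110 kBq) was added to 3.0 g n-octanol plus 3.0 g PBS (0.05 M, pH 7.4), vortexed 3 min at room temperature, then centrifuged 5 min at 3000 rpm.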

Heart [40] = assay: Biodistribution in ICR mouse heart assessed per gram of tissue at 740 to 1110 kBq/mL, iv measured 60 mins post-injection by gamma counting analysis; type: ADME, organism-based; conditions: in vivo, 1 h; in short: as §1
Kidney [41] = assay: Biodistribution in ICR mouse kidney assessed per gram of tissue at 740 to 1110 kBq/mL, iv measured 2 mins post-injection by gamma counting analysis; type: ADME, organism-based; conditions: in vivo; in short: as §1
Liver [42] = assay: Biodistribution in ICR mouse liver assessed per gram of tissue at 740 to 1110 kBq/mL, iv measured 60 mins post-injection by gamma counting analysis; type: ADME, organism-based; conditions: in vivo, 1 h; in short: as §1
Intestine [43] = assay: Biodistribution in ICR mouse intestine assessed per organ at 740 to 1110 kBq/mL, iv measured 60 mins post-injection by gamma counting analysis; type: ADME, organism-based; conditions: in vivo, 1 h; in short: as §1
Brain [44] = assay: Biodistribution in ICR mouse brain assessed per gram of tissue at 740 to 1110 kBq/mL, iv measured 30 mins post-injection by gamma counting analysis; type: ADME, organism-based; conditions: in vivo, 0.5 h; in short: as §1

Sequence of Amyloid-beta precursor protein (P05067 whole entry): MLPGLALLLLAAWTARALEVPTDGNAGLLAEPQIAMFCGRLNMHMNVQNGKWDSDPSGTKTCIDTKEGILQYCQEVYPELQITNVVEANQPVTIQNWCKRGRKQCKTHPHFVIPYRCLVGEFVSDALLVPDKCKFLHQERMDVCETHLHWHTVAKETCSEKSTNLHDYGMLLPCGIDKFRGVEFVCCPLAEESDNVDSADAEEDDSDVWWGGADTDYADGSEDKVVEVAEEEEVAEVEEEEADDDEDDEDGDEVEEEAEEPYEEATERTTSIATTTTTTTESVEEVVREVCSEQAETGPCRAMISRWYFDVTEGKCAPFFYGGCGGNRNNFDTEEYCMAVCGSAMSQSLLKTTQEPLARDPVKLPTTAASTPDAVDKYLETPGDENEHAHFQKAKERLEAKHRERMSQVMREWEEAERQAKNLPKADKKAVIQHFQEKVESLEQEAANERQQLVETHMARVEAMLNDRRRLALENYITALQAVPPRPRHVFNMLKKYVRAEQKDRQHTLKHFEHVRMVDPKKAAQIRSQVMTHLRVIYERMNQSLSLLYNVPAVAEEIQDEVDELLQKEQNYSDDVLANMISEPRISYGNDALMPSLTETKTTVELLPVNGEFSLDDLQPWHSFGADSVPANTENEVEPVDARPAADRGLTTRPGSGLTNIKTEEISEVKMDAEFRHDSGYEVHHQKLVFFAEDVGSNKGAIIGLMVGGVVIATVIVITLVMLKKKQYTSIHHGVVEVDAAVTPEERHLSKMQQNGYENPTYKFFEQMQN

Kp at 2 min [1]: 0.29
Ratio (Brain [2]): 1.33
SMILES: CNc1ccc(-c2cc3cc([125I])ccc3[nH]2)cc1

Kp at 2 min [1]: 0.19
Ratio (Brain [2]): 1.68
SMILES: CN(C)c1ccc(-c2cc3cc([125I])ccc3[nH]2)cc1

pKi [3]: 5.99
SMILES: Cn1c(-c2ccc(NCCF)cc2)cc2ccccc21

pKi [3]: 7.50
SMILES: CN(CCCF)c1ccc(-c2cc3ccccc3[nH]2)cc1

Drug uptake (Stomach [4]): 1.09 %ID
Kp at 2 min [1]: 1.72
Drug uptake (Kidney [5]): 4.17 %ID
Drug uptake (Liver [6]): 10.47 %ID
Drug uptake (Liver [7]): 8.38 %ID
Drug uptake (Intestine [8]): 6.5 %ID
Drug uptake (Stomach [9]): 1.38 %ID
Drug uptake (Lung [10]): 6.57 %ID
Drug uptake (Intestine [11]): 9.06 %ID
Drug uptake (Blood [12]): 4.21 %ID
Drug uptake (Blood [13]): 3.81 %ID
Drug uptake (Blood [14]): 3.38 %ID
Drug uptake (Spleen [15]): 2.73 %ID
Drug uptake (Lung [16]): 5.81 %ID
Drug uptake (Bone [17]): 4.13 %ID
Drug uptake (Kidney [18]): 3.54 %ID
Drug uptake (Spleen [19]): 3.23 %ID
Drug uptake (Stomach [20]): 1.54 %ID
Drug uptake (Liver [21]): 4.86 %ID
Drug uptake (Blood [22]): 4.37 %ID
Drug uptake (Kidney [23]): 5.62 %ID
Drug uptake (Brain [24]): 5.07 %ID
Drug uptake (Spleen [25]): 3.97 %ID
Drug uptake (Lung [26]): 4.27 %ID
Drug uptake (Bone [27]): 5.95 %ID
Drug uptake (Heart [28]): 3.71 %ID
Drug uptake (Bone [29]): 2.05 %ID
Drug uptake (Heart [30]): 6.76 %ID
Drug uptake (Brain [31]): 2.77 %ID
Drug uptake (Heart [32]): 4.95 %ID
Drug uptake (Bone [33]): 9.71 %ID
Drug uptake (Spleen [34]): 2.71 %ID
Drug uptake (Brain [35]): 5.82 %ID
Drug uptake (Stomach [36]): 1.43 %ID
Drug uptake (Lung [37]): 3.57 %ID
Drug uptake (Intestine [38]): 9 %ID
logD [39]: 3.61
Ratio (Brain [2]): 2.1
Drug uptake (Heart [40]): 3.81 %ID
Drug uptake (Kidney [41]): 9.66 %ID
Drug uptake (Liver [42]): 4.15 %ID
Drug uptake (Intestine [43]): 11.04 %ID
Drug uptake (Brain [44]): 3.41 %ID
SMILES: CN(CC[18F])c1ccc(-c2cc3ccccc3[nH]2)cc1

Kp at 2 min [1]: 0.59
Ratio (Brain [2]): 1.82
SMILES: COc1ccc(-c2cc3cc([125I])ccc3[nH]2)cc1
